From PubChem BioAssay
This is a sample that favours compounds with a hit; in the whole collection about 2.3% have one here.
TRPC6 inhibitor – blocks the mouse TRPC6 cation channel; Q61143; HEK293-TRPC6, membrane potential dye, ACh-evoked depolarization; active compounds read low; B-score at 10 µM; 310,000 compounds, 1.1% hits;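 active means B-score under library mean minus 3 SD, initial fluorescence not abnormally high, positive integrated signal ratio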;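 further: B-score derived from integrated fluorescence ratio over the kinetic read; more negative B-score means stronger inhibition of depolarization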
Target sequence (Q61143 whole entry, looked up): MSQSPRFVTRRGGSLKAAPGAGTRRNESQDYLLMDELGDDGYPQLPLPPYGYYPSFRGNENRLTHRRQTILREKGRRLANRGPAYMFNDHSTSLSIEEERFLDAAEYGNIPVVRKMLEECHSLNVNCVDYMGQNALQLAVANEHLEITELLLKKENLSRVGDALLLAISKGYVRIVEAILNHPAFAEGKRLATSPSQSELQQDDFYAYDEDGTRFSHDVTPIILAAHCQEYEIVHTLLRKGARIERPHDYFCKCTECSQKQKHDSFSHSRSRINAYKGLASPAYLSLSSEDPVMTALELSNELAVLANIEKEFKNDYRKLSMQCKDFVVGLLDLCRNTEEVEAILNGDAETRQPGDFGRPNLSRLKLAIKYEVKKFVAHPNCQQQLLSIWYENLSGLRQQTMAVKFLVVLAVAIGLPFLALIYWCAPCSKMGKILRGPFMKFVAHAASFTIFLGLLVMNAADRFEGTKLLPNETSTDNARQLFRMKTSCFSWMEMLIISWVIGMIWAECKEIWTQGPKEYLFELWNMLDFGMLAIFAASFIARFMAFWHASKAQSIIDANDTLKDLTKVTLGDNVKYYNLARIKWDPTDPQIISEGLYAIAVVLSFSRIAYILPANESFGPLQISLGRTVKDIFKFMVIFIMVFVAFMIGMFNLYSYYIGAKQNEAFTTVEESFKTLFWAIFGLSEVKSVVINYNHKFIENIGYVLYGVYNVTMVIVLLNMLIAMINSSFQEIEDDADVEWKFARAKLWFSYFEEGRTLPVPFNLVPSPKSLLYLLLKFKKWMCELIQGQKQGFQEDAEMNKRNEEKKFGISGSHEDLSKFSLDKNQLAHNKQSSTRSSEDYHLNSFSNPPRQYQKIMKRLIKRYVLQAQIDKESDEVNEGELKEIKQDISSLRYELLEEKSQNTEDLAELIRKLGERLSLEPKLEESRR
TRPC4 act – activators of mouse TRPC4 channel. 310,000 compounds, 0.49% hits. Q9QUQ5. B-score at 10 µM. HEK293 TRPC4beta/mu-opioid, Fluo4 calcium fluorescence; active compounds read high;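 active means B-score above 5 SD of library B-scores, and initial fluorescence ratio not above library mean plus 5 SD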;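 further: positive B-score marks a calcium rise read as TRPC4 activation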
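Assay system: HEK293 cells stably co-expressing mouse TRPC4beta and mu-opioid receptor / Timing: Fluo4 dye loading 45 min at room temperature, 110 s recording / Signal: Fluo4 calcium-sensitive dye fluorescence, kinetic, 1 Hz baseline / Read-out: integrated baseline-normalised fluorescence ratio, converted to per-well B score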
TRPC4 block – inhibitors of mouse TRPC4 channel. Q9QUQ5. HEK293 TRPC4beta/mu-opioid, DAMGO-evoked Fluo4 calcium flux; active compounds read low. B-score at 10 µM. 300,000 compounds, 0.39% hits;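 active means B-score over 3 SD under the library average, no early fluorescence shift, positive overall ratio signal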
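System: stable TRPC4beta/mu-opioid receptor HEK293 cells; Dosing: single-point compound dosing; Measured by: Fluo4 Ca2+ flux fluorescence; Read-out basis: per-well B score of integrated baseline-normalized Fluo4 ratio.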
TRPC4 potent – TRPC4 (mouse) allosteric potentiation; Q9QUQ5; HEK293 TRPC4beta/mu-opioid, DAMGO EC20, Fluo-4 Ca2+ flux; active compounds read high; B-score at 10 µM; 310,000 compounds, 0.42% hits;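 active means B-score of calcium response area above 5 SD of library B-scores, with initial fluorescence ratio within 5 SD of library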;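 further: B-score of integrated fluorescence ratio over time as area under calcium response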
TRPC6 act – activates the mouse TRPC6 cation channel. B-score at 10 µM. Q61143. 310,000 compounds, 0.13% hits. HEK293-TRPC6 membrane potential dye fluorescence; active compounds read high. AID 2550;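 active means B-score of the integrated fluorescence ratio above library mean plus 3 SD, and starting fluorescence ratio within library mean plus 5 SD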;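 further: higher score means more depolarization so channel activation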
Numbers without * were called inactive; i = inactive; x = no result shown.

SMILES	TRPC6 inhibitor	TRPC4 act	TRPC4 block	TRPC4 potent	TRPC6 act
O=C(Nc1nc2c(s1)CN(Cc1ccccc1)CC2)c1c(F)cccc1F	i	i	i	17*	i
C=CCOc1ccc(CNc2ccc3[nH]c(=O)[nH]c3c2)cc1	i	i	i	i	i
Nc1nonc1-n1nnc(C(=O)N/N=C/c2cccc(O)c2)c1CN1CCCC1	i	i	i	i	i
COc1cccc(OCc2cc(C(=O)NCCN3CCCCC3CO)no2)c1 (centres undefined)	i	i	i	i	i
COc1ccc(-c2csc(NC(C)c3nc4cc(C(=O)NCCCO)ccc4n3Cc3ccc(C)cc3)n2)cc1 (centres undefined)	i	i	i	i	i
O=c1[nH]ncc(N2CCCC2)c1Cl	i	i	i	i	i
O=C(NC1CCCC1)C(c1ccccn1)N(C(=O)c1csnn1)c1ccc(F)cc1 (centres undefined)	i	i	i	i	i
CC(NS(=O)(=O)OCC(Cl)(Cl)Cl)c1ccc(Br)cc1 (centres undefined)	i	i	i	15*	i
CCOC(=O)c1ccc(NC(=S)Nc2ccc(Br)cc2N)cc1	i	i	i	i	i
NC(=O)c1nsc(C(=O)N(Cc2ccco2)C(C(=O)NCC2CCCO2)c2ccc(F)cc2)c1N (centres undefined)	i	i	-6*	i	i
Cc1ccc(S(=O)(=O)N2CCN(C(=O)NCc3ccc(C(=O)O)cc3)CC2)cc1	i	i	i	i	i
Cc1ccccc1OCCCCc1c(C)n[nH]c1C	i	i	-6*	i	i
O=C(NCCCN1CCCC1=O)c1ccc(CNS(=O)(=O)c2ccc(F)cc2)cc1	i	i	i	37*	i
CCCCN(C)CCNC(=O)CCn1nc(-c2ccc(C)cc2)ccc1=O	i	i	i	i	i
CCOc1cc(/C=N/NC(=O)CN2CCCCC2)ccc1OCc1ccc(Cl)cc1	i	i	i	i	i
Cc1ccccc1N(C(=O)c1snc(C(N)=O)c1N)C(C(=O)NCC1CCCO1)c1ccc(F)cc1 (centres undefined)	i	i	-6*	i	i
CCCn1c(C2CCCN2c2nc(-c3ccc(C)cc3)cs2)nc2ccccc21 (centres undefined)	i	46*	i	i	i
O=C(Nc1cccc(C(F)(F)F)c1)c1cccnn1	i	i	i	i	i
O=C(Cc1cccs1)NNC(=S)NC(=O)c1ccc(F)c(F)c1	i	60*	i	i	i
Cc1nc([N+](=O)[O-])cn1CC(=O)c1ccc(Br)cc1	i	i	i	i	i
OCC1(Cc2ccc(Cl)cc2)CCN(Cc2ccccc2F)CC1	i	i	-6*	i	i
CC1CCC(NC(=O)CCn2ccc3cc(S(=O)(=O)N4CCCC4)ccc32)CC1 (centres undefined)	i	i	i	i	i
N#Cc1c(N)c(C(=O)c2ccccc2)n2ccccc12	i	i	i	i	i
O=C(COC(=O)C1CC1)Nc1nc(-c2ccc(F)c(F)c2)cs1	i	i	-6*	i	i
Cc1cc(C)cc(NC(=S)N2CCN(S(=O)(=O)c3ccccc3)CC2)c1	i	i	i	i	i
SMILES	TRPC6 inhibitor	TRPC4 act	TRPC4 block	TRPC4 potent	TRPC6 act
CCCCCCC(=O)N1C/C=C\C(c2ccc(OC)cc2)N(Cc2ccc(F)cc2)C(=O)[C@H]1Cc1ccccc1 (some centres undefined)	i	i	i	i	i
CN(C)CC1CCCCC1OC(=O)c1ccc(Br)cc1 (centres undefined)	i	i	-6*	i	i
NC(=O)c1nsc(C(=O)N(Cc2ccccc2F)C(C(=O)NCC2CCCO2)c2ccc(F)cc2)c1N (centres undefined)	i	i	-8*	i	i
CC1CCCN(CCCNC(=O)c2ccc3c(c2)N(Cc2ccccc2F)C(=O)c2ccccc2S3(=O)=O)C1 (centres undefined)	i	114*	i	i	i
CC(C)Cc1cc(CN2CCCC(CO)(Cc3cccc(Cl)c3)C2)[nH]n1 (centres undefined)	i	i	-10*	i	i
O=C(COc1ccc(Br)cc1Cl)c1ccc[nH]1	i	i	-6*	i	i
CNc1nc(SCc2ccccc2Cl)nc2c1CCCC2	i	i	-6*	i	i
CC(C)CC1NC(C(=O)O)Cc2c1[nH]c1ccccc21 (centres undefined)	i	i	i	i	i
Cc1cc(C)c(N=C2SCC(=O)N2Cc2ccco2)c(C)c1	i	i	-5*	i	i
CN(CC(=O)Nc1ccc(SC(F)F)cc1)C1CCCCC1	i	i	-6*	i	i
Cc1cc(Br)ccc1OCCn1ccnc1	i	116*	i	i	i
COc1ccc(CNC(=O)CNC(=O)CNS(=O)(=O)c2ccc(C)c(C)c2)cc1	i	i	i	i	i
Cc1ccc(CCC(=O)Nc2ccccc2F)s1	i	i	i	i	i
COc1ccccc1NC(=O)COC(=O)c1ccccc1C(=O)N1CCN(c2ccccc2)CC1	i	i	i	11*	i
O=C(c1ccc(Oc2ccccc2)cc1)C1CCCN(C(=O)c2cnccn2)C1 (centres undefined)	i	i	i	i	i
Nc1cc(N2CCCCC2)c(Cl)cc1[N+](=O)[O-]	i	i	i	i	i
COc1ccc(C(=O)C2CCCN(C3Cc4ccccc4C3)C2)cc1OC (centres undefined)	i	87*	i	i	i
O=C(O)c1ccc(Br)cn1	i	i	i	i	i
COc1cc(OC)c(OC)cc1CN1CCN(Cc2ccc(SC)cc2)CC1	i	43*	i	i	i
Cc1ccc(-c2nc(C)sc2CC(=O)OCC(=O)Nc2cccc([N+](=O)[O-])c2)cc1	i	i	i	i	i
CSc1nc(NCCCN(C)C)c2c3c(sc2n1)CN(C)CC3	-7.8*	i	i	i	i
O=C(CC1S/C(=N\S(=O)(=O)c2ccccc2)N(c2ccccc2)C1=O)Nc1ccc(F)cc1 (centres undefined)	i	i	i	10*	i
O=C(Nc1cccc2cccnc12)c1ccc(Br)cc1Br	i	i	i	i	i
Nc1ccccc1SC1CC(=O)N(c2ccccc2Cl)C1=O (centres undefined)	i	i	i	i	i
Cc1cccc(C)c1OCCCN1CCCC1	i	i	i	14*	i
SMILES	TRPC6 inhibitor	TRPC4 act	TRPC4 block	TRPC4 potent	TRPC6 act
Cc1ccc(CNc2ccc3c(c2)ncn3C(C)C)cc1	i	45*	i	i	i
O=C(CCCN=C1NS(=O)(=O)c2ccccc21)OCC(=O)c1ccc(F)cc1	i	48*	i	i	i
Cc1ccc(S(=O)(=O)NC2=NCN(C(C)C)CN2)cc1	i	i	i	i	i
COc1cc(/C=N/NC(=O)c2nnn(-c3nonc3N)c2C(C)C)ccc1OCc1ccc(F)cc1	i	i	i	i	i
O=C(C[n+]1cc(-c2ccc(Cl)c(Cl)c2)n2c1CCC2)N1c2ccccc2Sc2ccccc21	i	i	-6*	i	i
O=C(COC(=O)C1CCC1)Nc1ncc(Cl)cc1Cl	i	i	i	i	i
